From article PMC7568475 (Nature metabolism, 2020)
Each block holds one molecule with its values, some of them ahead of it. Where no end group is shown, it is not given here.

What was measured:
human islets [1] = experiment: Steady state urea quantification by GC-MS, human islets; assay type: cell-based
human islets [2] = experiment: Viability of human islets; assay type: cell-based
Outline: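 Human islets were cultured in PIM(S) with 5% human A/B serum and infected for PC knockdown 24 h before treatment, 72 h in total. Medium carried 1 mM argininosuccinate; cytokines were TNF-α 10, IL-1β 10 and IFNγ 100 ng/ml. AnnexinV/7AAD flow cytometry was run 48 h after cytokines. Positive cells lay ≥2 s.d. outside unstained sample means.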

GLS = GLS activity readout; assay type: cell-based; conditions: islets, readout of GLS activity, n=2 human donors
human islets [3] = experiment: NO levels by flow cytometry; assay type: cell-based
Outline: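 Islets were held 72 h in 33 mM versus 5.8 mM glucose. NO was read 24 h after cytokine treatment. For each replicate, 50 islets were dispersed in accutase at 37 °C, rinsed in PBS, and stained with DAF-FM 30 min at 37 °C. Mean FITC intensity by flow cytometry was normalized to PBS control set to 1.0.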

GK = conditions: cited from earlier work
diabetic NOD-SCID mice = assay type: in vivo, mouse; conditions: 500 pre-treated human islets in diabetic NOD-SCID mice, up to 53 days
Outline: (§1)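 Donor islets were pre-treated overnight at 37 °C with vehicle (1% DMSO), 5 µM compound, or 5 µM plus 1 mM PAA. Medium was RPMI uptake medium with 11 mM glucose, 10% serum and 0.1% Tween 80 (pH 6.0). Islets were washed and held 24 h in fresh media. Male NOD-SCID mice (10–12 wk) received single i.p. STZ 200 mg/kg. 500 islets went under the kidney capsule 24–48 h after blood glucose ≥300 mg/dl.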

[4] = tested on: β-cells in human islet grafts; experiment: β-cell death in human islet grafts; assay type: in vivo; conditions: donor islets pre-treated before transplantation; grafts excised day 2
Outline: as §1

human islets [5] = experiment: 15N2-arginine tracer study in human islets; assay type: cell-based; conditions: 15N2(guanidino)-L-arginine 72 h, cytokines 24 h, n=4 donors
Outline: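 Human islets (150 in 2 ml) incubated 72 h with 15N2(guanidino)-L-arginine at 200 mg/L in RPMI with 5.5 mM glucose and 5% human A/B serum. Cytokine mix: TNF-α 10 ng/ml, IL-1β 10 ng/ml, IFNγ 100 ng/ml. Mass isotopomer distributions were corrected for natural abundance, normalized to tracer uptake, and expressed relative to PBS control set to 1.0.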

[6] = target: T1, recombinant human glucokinase (GK, hexokinase IV) (human, UniProt P35557 1-465); experiment: ITC
T1 sequence (looked up): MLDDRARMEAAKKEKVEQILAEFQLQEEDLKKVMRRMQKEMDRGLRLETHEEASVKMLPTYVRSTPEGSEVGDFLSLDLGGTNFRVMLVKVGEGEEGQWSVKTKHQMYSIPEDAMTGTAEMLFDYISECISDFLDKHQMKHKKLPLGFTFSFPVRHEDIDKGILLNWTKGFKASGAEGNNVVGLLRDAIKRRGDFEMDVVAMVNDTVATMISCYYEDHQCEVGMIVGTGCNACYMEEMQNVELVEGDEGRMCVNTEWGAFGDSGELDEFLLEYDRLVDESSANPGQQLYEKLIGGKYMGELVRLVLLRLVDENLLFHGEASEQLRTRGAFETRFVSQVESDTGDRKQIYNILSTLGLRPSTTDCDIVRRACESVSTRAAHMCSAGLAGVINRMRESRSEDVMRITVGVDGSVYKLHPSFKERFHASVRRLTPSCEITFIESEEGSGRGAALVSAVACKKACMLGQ

[7] = PC-depleted human islets, cytokines, AS 1 mM, n=4 experiments, 2 donors
[8] = human islets, inflammatory cytokines, AS 1 mM, n=3 donors

Molecule: NC(=NCCC[C@H](N)C(=O)O)N[C@@H](CC(=O)O)C(=O)O [AS, argininosuccinic acid]
- urea levels with argininosuccinate, PC knockdown (human islets [1]; [7]): rescues urea levels
- urea levels, AS dose response (human islets [1]; human islets, 10–200 µM AS): had no effect on urea levels
- urea levels with argininosuccinate (human islets [1]; [8]): sufficient to increase urea levels
- viability with argininosuccinate, PC knockdown (human islets [2]; [7]): protects against inflammation toxicity
- viability with argininosuccinate (human islets [2]; [8]): rescue the viability of human islets undergoing inflammation

Molecule: O=C(Cc1ccccc1)Nc1nnc(CCSCCc2nnc(NC(=O)Cc3ccccc3)s2)s1 [BPTES, Bis-2-(5-phenylacetamido-1,3,4-thiadiazol-2-yl)ethyl sulfide]
- urea levels with BPTES (human islets [1]; islets, n=2 human donors): does not affect islet urea levels
- glutamate/glutamine (glu/gln) ratio (GLS): reduce the ratio of glutamate/glutamine

Molecule: COC[C@H](C)Oc1cc(O[C@@H](C)Cc2ccccc2)cc(C(=O)Nc2ccc(C(=O)O)cn2)c1 [GKA50]
- urea levels (human islets [1]; human islets, inflammatory cytokines 24 h): These differences were further recapitulated with a second, structurally distinct allosteric GKA
- NO levels (human islets [3]; inflammatory cytokines 24 h, DAF-FM): These differences were further recapitulated with a second, structurally distinct allosteric GKA

Molecule: CS(=O)(=O)c1ccc([C@@H](CC2CCCC2)C(=O)Nc2nccs2)cc1 [RO0281675]
- effect on GK affinity for glucose, allosteric activation (GK): significantly augments the enzyme’s affinity for glucose
- hyperglycemia reversal (blood glucose) (diabetic NOD-SCID mice): ineffective
- β-cell death in islet grafts [4]: ineffective
- 15N2 enrichment in urea (M+2) / ureagenesis (human islets [5]): ureagenesis was not altered
- viability / protection from cytokine-induced death (human islets [2]; human islets, TNF-α, IL-1β and IFNγ 48 h, n=6 donors (Fig. 1c)): does not protect human islets from cytokine-induced death

Molecule: OC[C@H]1OC(O)[C@H](O)[C@@H](O)[C@@H]1O (some centres unmarked) [glucose]
- urea levels, glucotoxicity (human islets [1]; human islets, 33 mM glucose 72 h vs 5.8 mM glucose): reduces urea
- NO levels, glucotoxicity (human islets [3]; 33 mM glucose 72 h vs 5.8 mM glucose): enhances NO levels

- stoichiometry N [6]: 1
Molecule: NLWAAQRYGRELRRMDDEFVDSFKK (staple (positions not given here); not fully specified) [BAD BH3 SAHBA SD (hydrocarbon stapled peptide modeled after the phospho-BAD BH3 helix)]
